Reference: ChEMBL document CHEMBL4196006, “Aryl thiosemicarbazones for the treatment of trypanosomatidic infections” (Eur J Med Chem, 2018)
The source made the active and inactive calls. No cut-off for these calls is given here.

Assays:
[1] = tested on: Trypanosoma brucei; assay: Potentiation of methotrexate-induced antitrypanosomal activity against Trypanosoma brucei Lister 427 bloodstream form assessed as combination index at EC50 after 72 hrs by resazurin dye-based assay; assay type: functional
[2] = tested on: Trypanosoma brucei; assay: Potentiation of methotrexate-induced antitrypanosomal activity against Trypanosoma brucei Lister 427 bloodstream form at 10 uM after 72 hrs by resazurin dye-based assay relative to control; assay type: functional
[3] = Selectivity ratio of EC50 for Trypanosoma cruzi amastigote form to EC50 for Trypanosoma brucei Lister 427 bloodstream form; assay type: functional
[4] = tested on: Leishmania infantum; assay: Antileishmanial activity against Leishmania infantum amastigote form assessed as parasite growth inhibition at 50 uM after 72 hrs by steady-Glo reagent based assay relative to control; assay type: functional
How it was run: (§1)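 Intramacrophage L. infantum amastigotes in THP-1-derived macrophages, tested at 50 μM or in dose-response. Plates held 72 h at 37 °C, 5% CO2. Medium was replaced by PBS, macrophages lysed, and parasites read by Steady-Glo luminescence. High-content imaging gave host cell number, infection ratio (infected/total cells) and parasites per infected cell. Values are means of at least two independent experiments.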

[5] = tested on: Trypanosoma brucei; assay: Potentiation of methotrexate-induced antitrypanosomal activity against Trypanosoma brucei Lister 427 bloodstream form assessed as dose reduction index for methotrexate at EC50 after 72 hrs by resazurin dye-based assay; assay type: functional
[6] = biological target: Aurora kinase B (Homo sapiens, UniProt Q96GD4); assay: Inhibition of recombinant full-length human aurora B kinase expressed in baculovirus system at 10 uM using MBP as substrate incubated for 45 mins by ADP-glo kinase assay; conditions: probe MBP
How it was run: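 Aurora B activity measured as ADP formation via coupled luciferase ADP-Glo luminescence; single-point at 10 μM, triplicate.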

[7] = biological target: CYP2C9 (Homo sapiens, UniProt P11712); assay: Inhibition of human microsomal CYP2C9 expressed in baculovirus infected BTI-TN-5B1-4 cells at 10 uM incubated for 30 mins by luciferase assay relative to control; assay type: ADME
How it was run: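 CYP1A2, 2C9, 2C19, 2D6 and 3A4 in microsomes from baculovirus-infected insect cells, each with a P450-Glo luminogenic substrate. Inhibition read as loss of light; single-point at 10 μM, triplicate.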

[8] = Cytotoxicity against human 786-O cells assessed as inhibition of mitochondrial viability at 10 uM after 6 hrs by CMXRos staining based assay relative to control; assay type: cell-based, 786-0; conditions: read-out: INH
How it was run: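 Mitochondrial toxicity monitored by MitoTracker Red CMXRos uptake and high-content imaging; compound at 10 μM, triplicate.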

[9] = tested on: Trypanosoma brucei; assay: Antitrypanosomal activity against Trypanosoma brucei Lister 427 bloodstream form at 6:1 methotrexate to test compound ratio after 72 hrs by resazurin dye-based assay; assay type: functional, organism-based; conditions: Lister 427, 72 h
[10] = tested on: Trypanosoma cruzi; assay: Antitrypanosomal activity against Trypanosoma cruzi amastigote form infected in human U2OS cells assessed as parasite growth inhibition after 72 hrs; assay type: functional, organism-based
How it was run: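 U2OS monolayers grown for 24 h, then infected with tissue-derived trypomastigotes of T. cruzi Y strain. Compounds were added 24 h after infection at 50 μM (single-point) or in dose-response, with 72 h exposure. Plates were fixed, stained and analysed by high-content imaging; activity was normalized to infected and non-infected controls. Means of at least two experiments; benznidazole as reference.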

[11] = tested on: Trypanosoma brucei; assay: Antitrypanosomal activity against Trypanosoma brucei Lister 427 bloodstream form at 30:1 methotrexate to test compound ratio after 72 hrs by resazurin dye-based assay; assay type: functional, organism-based; conditions: Lister 427, 72 h
[12] = Cytotoxicity against human THP1 cells assessed as decrease in viable cells after 72 hrs by MTT assay; assay type: cell-based, THP-1; conditions: THP1 cells
How it was run: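 THP-1-derived macrophages exposed to compounds for 72 h, tested at 100 μM or in dose-response; viability read by MTT colorimetric assay.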

[13] = Selectivity index, ratio of CC50 for human U2OS cells to EC50 for Trypanosoma cruzi amastigote form; assay type: toxicity; conditions: read-out: Ratio CC50/EC50
How it was run: (§2)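 Selectivity index = CC50 in the human host or cytotoxicity cell line divided by parasite EC50.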

[14] = Cytotoxicity against human U2OS cells assessed as decrease in viable cells after 72 hrs by cell number count in anti-T. cruzi high content imaging assay; conditions: U2OS cells
[15] = tested on: Leishmania infantum; assay: Antileishmanial activity against Leishmania infantum amastigote form after 72 hrs by steady-Glo reagent based assay; assay type: functional, organism-based; how it was run: as §1
[16] = Selectivity index, ratio of CC50 for human THP1 cells to EC50 for Leishmania infantum amastigote form; assay type: toxicity; conditions: read-out: Ratio CC50/EC50; how it was run: as §2

Sequence of CYP2C9 (P11712 whole entry): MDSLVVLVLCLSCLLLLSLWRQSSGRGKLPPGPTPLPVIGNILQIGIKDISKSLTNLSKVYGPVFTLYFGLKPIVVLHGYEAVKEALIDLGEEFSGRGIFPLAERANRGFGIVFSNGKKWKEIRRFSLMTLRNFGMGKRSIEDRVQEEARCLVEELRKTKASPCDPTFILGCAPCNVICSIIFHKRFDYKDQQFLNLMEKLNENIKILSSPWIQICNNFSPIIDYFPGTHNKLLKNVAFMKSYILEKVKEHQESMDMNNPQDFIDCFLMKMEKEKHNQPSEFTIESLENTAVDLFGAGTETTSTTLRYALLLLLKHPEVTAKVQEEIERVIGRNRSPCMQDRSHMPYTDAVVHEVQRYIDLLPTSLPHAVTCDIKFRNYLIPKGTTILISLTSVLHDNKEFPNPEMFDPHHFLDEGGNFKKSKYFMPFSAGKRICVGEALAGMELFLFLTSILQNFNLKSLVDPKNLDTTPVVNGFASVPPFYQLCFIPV
Sequence of Aurora kinase B (Q96GD4 whole entry): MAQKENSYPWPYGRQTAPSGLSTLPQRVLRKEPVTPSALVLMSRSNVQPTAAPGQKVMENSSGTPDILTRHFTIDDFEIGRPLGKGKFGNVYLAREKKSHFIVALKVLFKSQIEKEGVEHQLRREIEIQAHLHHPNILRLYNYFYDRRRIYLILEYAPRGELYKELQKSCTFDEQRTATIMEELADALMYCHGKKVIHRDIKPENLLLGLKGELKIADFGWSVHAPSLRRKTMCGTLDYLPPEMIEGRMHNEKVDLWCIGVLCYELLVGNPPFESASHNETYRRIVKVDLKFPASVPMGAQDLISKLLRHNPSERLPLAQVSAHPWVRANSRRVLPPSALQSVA

| inhibition at 0.75 h, 10 µM [6] [%] | inhibition at 0.5 h, 10 µM [7] [%] | EC50 [9] [µM] | EC50 [10] [µM] | EC50 [11] [µM] | EC50 [15] [µM] | Compound | CI [1] | Activity [2] [%] | Ratio EC50 [3] | growth inhibition (GI) [4] | Activity [5] | cytotoxicity at 6 h, 10 µM [8] [%] | CC50 at 72 h [12] [µM] | selectivity ratio [13] | CC50 at 72 h [14] [µM] | inhibition of growth at 50 µM ([4]; read-out: GI) [%] | selectivity ratio [16] |
| --- | --- | --- | --- | --- | --- | --- | --- | --- | --- | --- | --- | --- | --- | --- | --- | --- | --- |
| -2.55 | 56.8 | 0.59 | 29.5 | – | – | COc1ccc(-c2cccc(/C=N/NC(N)=S)c2)cc1OC | 0.28 | 99.67 | 4 | inactive | 6.36 | -13.1 | – | – | – | – | – |
| -6.24 | 18.9 | – | 1.31 | 0.11 | 6.14 | NC(=S)N/N=C/c1ccc(OCc2ccc(Cl)c(Cl)c2)cc1 | 0.41 | 99.67 | – | – | 6.56 | 23.4 | 82 | 55 | 72 | 80.5 | 13 |
